In ChEMBL document CHEMBL4028886 (J Med Chem, 2017):

Assays:
[1] = biological target: Sodium-dependent dopamine transporter (Homo sapiens, UniProt Q01959); assay: Inhibition of re-uptake of [3H]-dopamine at human DAT expressed in HEK293 cells preincubated for 5 mins followed by [3H]-dopamine addition measured after 1 min by liquid scintillation counting; assay type: cell-based; conditions: read-out: IC50
Outline: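 HEK293 cells stably expressing human DAT or NET, seeded on PDL-coated plates 24 h before. Preincubated 5 min in Krebs–HEPES buffer pH 7.3 with compound at 0.001 μM to 1 mM (DMSO stock diluted in buffer). Substrate then added: 0.2 μM [3H]dopamine for DAT, 1 min; 0.05 μM [3H]MPP+ for NET, 3 min. Room temperature. Uptake stopped with ice-cold buffer. Cells lysed in 1% SDS and counted by scintillation. Unspecific uptake defined with 10 μM mazindol. IC50 by nonlinear regression.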

[2] = tested on: Rattus norvegicus; assay: Neurotoxicity in Sprague-Dawley rat assessed as piloerection score at 10 mg/kg, ip administered 30 mins prior to test (reference value: 2.1 +/- 0.3162); assay type: toxicity, organism-based; conditions: in vivo, 0.5 h
[3] = tested on: Rattus norvegicus; assay: Neurotoxicity in Sprague-Dawley rat assessed as effect on distance traveled in closed arms at 10 mg/kg, ip administered 30 mins prior to test by elevated plus maze test relative to control; assay type: toxicity, organism-based; conditions: in vivo, 0.5 h
Outline: (§1)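 Male Sprague–Dawley rats, 10 per group, dosed 10 mg/kg ip daily for 10 days and 30 min before testing. DMSO vehicle controls. Elevated plus maze, rats placed centrally and video-tracked. Recorded: time in closed and open arms, arm entries, path length.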

[4] = tested on: Rattus norvegicus; assay: Neurotoxicity in Sprague-Dawley rat assessed as effect on time spent in closed arm at 10 mg/kg, ip administered 30 mins prior to test by elevated plus maze test relative to control; assay type: toxicity, organism-based; conditions: in vivo, 0.5 h; outline: as §1
[5] = tested on: Rattus norvegicus; assay: Neurotoxicity in Sprague-Dawley rat assessed as effect on frequency of spontaneous changes of direction at 10 mg/kg, ip administered 30 mins prior to test by open field test; assay type: toxicity, organism-based; conditions: in vivo, 0.5 h
Outline: (§2)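 Male Sprague–Dawley rats, 10 per group, given 10 mg/kg ip daily for 10 days and 30 min before each test. DMSO vehicle group as control. Open field arena 100 × 100 cm with 40 cm walls. Animals video-tracked for 10 min.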

[6] = tested on: Rattus norvegicus; assay: Neurotoxicity in Sprague-Dawley rat assessed as limb rotation score at 10 mg/kg, ip administered 30 mins prior to test (reference value: 3.3 +/- 0.4830); assay type: toxicity, organism-based; conditions: in vivo, 0.5 h
[7] = tested on: Rattus norvegicus; assay: Neurotoxicity in Sprague-Dawley rat assessed as tail pinch score at 10 mg/kg, ip administered 30 mins prior to test (reference value: 0.8 +/- 0.788); assay type: toxicity, organism-based; conditions: in vivo, 0.5 h
[8] = tested on: Rattus norvegicus; assay: Neurotoxicity in Sprague-Dawley rat assessed as effect on immobility time at 10 mg/kg, ip administered 30 mins prior to test by forced swim test relative to control; assay type: toxicity, organism-based; conditions: in vivo, 0.5 h
Outline: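 Male Sprague–Dawley rats, 10 per group, dosed 10 mg/kg ip daily for 10 days and 30 min before testing. DMSO vehicle controls. Forced swim in a cylinder 18 cm diameter with 23 cm water at 25 °C. 15 min pretest, then a 5 min test 24 h later. Immobility duration scored over the 5 min.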

[9] = tested on: Rattus norvegicus; assay: Neurotoxicity in Sprague-Dawley rat assessed as finger approach score at 10 mg/kg, ip administered 30 mins prior to test (reference value: 1.4 +/- 1.350); assay type: toxicity, organism-based; conditions: in vivo, 0.5 h
[10] = tested on: Rattus norvegicus; assay: Neurotoxicity in Sprague-Dawley rat assessed as pelvic elevation score at 10 mg/kg, ip administered 30 mins prior to test (reference value: 3.8 +/- 0.6325); assay type: toxicity, organism-based; conditions: in vivo, 0.5 h
[11] = tested on: Rattus norvegicus; assay: Neurotoxicity in Sprague-Dawley rat assessed as effect on large movements at 10 mg/kg, ip administered 30 mins prior to test by open field test relative to control; assay type: toxicity, organism-based; conditions: in vivo, 0.5 h; outline: as §2
[12] = tested on: Rattus norvegicus; assay: Neurotoxicity in Sprague-Dawley rat assessed as touch escape score at 10 mg/kg, ip administered 30 mins prior to test (reference value: 1.2 +/- 1.033); assay type: toxicity, organism-based; conditions: in vivo, 0.5 h

Sequence of Sodium-dependent dopamine transporter (Q01959 whole entry): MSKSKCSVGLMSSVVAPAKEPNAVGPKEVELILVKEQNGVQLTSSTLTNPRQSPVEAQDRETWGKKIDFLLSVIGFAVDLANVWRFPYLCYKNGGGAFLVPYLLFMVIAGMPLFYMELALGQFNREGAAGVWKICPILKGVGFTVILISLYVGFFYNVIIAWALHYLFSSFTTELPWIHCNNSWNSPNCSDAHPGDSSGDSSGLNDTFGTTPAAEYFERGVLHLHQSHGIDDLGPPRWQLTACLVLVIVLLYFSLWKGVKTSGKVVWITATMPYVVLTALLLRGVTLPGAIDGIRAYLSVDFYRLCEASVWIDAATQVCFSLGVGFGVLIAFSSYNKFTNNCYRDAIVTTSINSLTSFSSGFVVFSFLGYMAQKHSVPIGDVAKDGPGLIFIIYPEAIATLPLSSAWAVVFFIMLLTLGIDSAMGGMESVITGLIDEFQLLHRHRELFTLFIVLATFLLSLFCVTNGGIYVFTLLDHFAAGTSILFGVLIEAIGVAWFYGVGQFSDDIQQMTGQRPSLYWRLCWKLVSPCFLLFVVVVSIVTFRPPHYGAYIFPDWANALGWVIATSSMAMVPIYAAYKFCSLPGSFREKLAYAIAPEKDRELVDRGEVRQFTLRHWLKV

SMILES: [O-][S+](Cc1cccs1)C(c1ccccc1)c1ccccc1 (configuration not stated)
- IC50 [1]: 1400 nM
- Activity [2]: 2.2
- Activity [3]: Non-Toxic
- Activity [4]: Non-Toxic
- Activity [5]: Non-Toxic
- Activity [6]: 3.4
- Activity [7]: 0.9
- Activity [8]: Non-Toxic
- Activity [9]: 1.4
- Activity [10]: 3.6
- Activity [11]: Non-Toxic
- Activity [12]: 1.2
